Reference: ChEMBL document CHEMBL3351384, “Synthesis of pyrazoline-thiazolidinone hybrids with trypanocidal activity” (Eur J Med Chem, 2014)
pIC50: −log10 of the molar value. ≈ marks a conversion by molar mass, not a printed value.

Tests used:
[1] = test system: Trypanosoma brucei gambiense; assay: Anti-trypanosomal activity against Trypanosoma brucei gambiense Feo bloodstream forms assessed as inhibition of parasite growth rate at 50 ug/mL after 72 hrs by resazurin assay; type: functional; conditions: read-out: GI
In short: (§1)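 Fixed-concentration screen of bloodstream-form Feo parasites, 10⁴ cells per well, cultured in HMI9 with 10% FCS at 37 °C, 5% CO2. Most compounds tested at 50, 10 and 1; some at 100, 20 and 2. Growth measured by resazurin fluorescence at 530 nm. Percent inhibition calculated against untreated wells.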

[2] = test system: Trypanosoma brucei gambiense; assay: Anti-trypanosomal activity against Trypanosoma brucei gambiense Feo bloodstream forms assessed as inhibition of parasite growth rate at 10 ug/mL after 72 hrs by resazurin assay; type: functional; conditions: read-out: GI; in short: as §1
[3] = test system: Trypanosoma brucei gambiense; assay: Anti-trypanosomal activity against Trypanosoma brucei gambiense Feo bloodstream forms assessed as inhibition of parasite growth rate at 1 ug/mL after 72 hrs by resazurin assay; type: functional; conditions: read-out: GI; in short: as §1
[4] = test system: Trypanosoma brucei gambiense; assay: Anti-trypanosomal activity against Trypanosoma brucei gambiense Feo bloodstream forms assessed as inhibition of parasite growth rate after 72 hrs by resazurin assay; type: functional, organism-based
In short: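 Bloodstream-form Feo parasites in HMI9 with 10% FCS, 37 °C, 5% CO2. Log-phase cells harvested at 3000 × g and used at once. 10⁴ cells per well, with or without inhibitor (stocks in DMSO). Resazurin added and fluorescence read at 530 nm. Inhibition taken against drug-free wells. IC50 from dose–response curves ranging down to 10 ng/ml. Mean ± SD of three independent experiments.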

Trypanosoma cruzi = assay: Anti-trypanosomal activity against Trypanosoma cruzi Y; type: functional, organism-based
[5] = test system: Trypanosoma brucei rhodesiense; assay: Anti-trypanosomal activity against Trypanosoma brucei rhodesiense; type: functional, organism-based
[6] = test system: Trypanosoma brucei brucei; assay: Anti-trypanosomal activity against Trypanosoma brucei brucei; type: functional, organism-based
[7] = test system: Trypanosoma brucei gambiense; assay: Anti-trypanosomal activity against Trypanosoma brucei gambiense Feo bloodstream forms assessed as inhibition of parasite growth rate at 100 ug/mL after 72 hrs by resazurin assay; type: functional; conditions: read-out: GI; in short: as §1
[8] = test system: Trypanosoma brucei gambiense; assay: Anti-trypanosomal activity against Trypanosoma brucei gambiense Feo bloodstream forms assessed as inhibition of parasite growth rate at 20 ug/mL after 72 hrs by resazurin assay; type: functional; conditions: read-out: GI; in short: as §1
[9] = test system: Trypanosoma brucei gambiense; assay: Anti-trypanosomal activity against Trypanosoma brucei gambiense Feo bloodstream forms assessed as inhibition of parasite growth rate at 2 ug/mL after 72 hrs by resazurin assay; type: functional; conditions: read-out: GI; in short: as §1
[10] = Cytotoxicity against rat L6 cells after 5 days by resazurin assay; type: cell-based
In short: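 Rat myoblast L-6 cells in RPMI with 25 mM HEPES pH 7.3 and 10% fetal calf serum, 37 °C, 5% CO2. Compounds from DMSO stocks, final DMSO below 1%. Controls received DMSO only. Viability by resazurin conversion, fluorescence at 530 nm excitation and 590 nm emission after a further 4 h. CC50 is the mean ± SD of three independent experiments.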

[11] = Selectivity index, ratio of CC50 for rat L6 cells to IC50 for Trypanosoma brucei gambiense Feo; type: functional
In short: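 Computed as CC50 (L-6 cells, resazurin) divided by IC50 (T. b. gambiense Feo bloodstream forms, resazurin). Both values are means of three independent experiments.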

[12] = test system: Trypanosoma brucei gambiense; assay: Potency index, ratio of IC50 for nifurtimox to IC50 for test compound against Trypanosoma brucei gambiense Feo bloodstream forms assessed as inhibition of parasite growth rate after 72 hrs by resazurin assay; type: functional

Row | Compound | pIC50 [4] | inhibition of growth at 50 µg/mL [1] [%] | inhibition of growth at 10 µg/mL [2] [%] | inhibition of growth at 1 µg/mL [3] [%] | other results
1 | CCC1SC(N/N=C/CSc2ccccc2)=NC1=O (configuration not stated) |  |  |  |  | pIC50 (Trypanosoma cruzi): 6.52
2 | CC1=NN(C2=NC(=O)CS2)C(c2ccccc2)C1 (configuration not stated) |  |  |  |  | IC50 [5]: 12 µg/mL (≈ 46.3 µM)
3 | COc1ccc(C2CC(c3ccccc3)=NN2C2=NC(=O)S/C2=C\c2ccc([N+](=O)[O-])cc2)cc1 (configuration not stated) |  |  |  |  | IC50 [6]: 3.01 µg/mL (≈ 6.21 µM)
4 | COc1ccc(C2CC(c3ccccc3)=NN2/C=C2\SC(=S)NC2=O)cc1 (configuration not stated) | 4.83 | 91.5 | 92.3 | 21.9 | 
5 | CN(C)c1ccc(C2CC(c3ccccc3)=NN2/C=C2\SC(=S)NC2=O)cc1 (configuration not stated) | 4.98 | 74 | 76.2 | 30.2 | 
6 | O=C1NC(=S)S/C1=C\N1N=C(c2ccc3ccccc3c2)CC1c1ccc(F)cc1 (configuration not stated) | 4.88 | 85.4 | 85 | 19.9 | 
7 | CN1C(=O)/C(=C/N2N=C(c3ccccc3)CC2c2ccc(Cl)cc2)SC1=S (configuration not stated) |  |  |  |  | inhibition of growth at 100 µg/mL [7]: 56%; inhibition of growth at 20 µg/mL [8]: 42%; inhibition of growth at 2 µg/mL [9]: 8.2%
8 | CN1C(=O)/C(=C/N2N=C(c3ccc4ccccc4c3)CC2c2ccc(Cl)cc2)SC1=S (configuration not stated) | < 6.00 | 97 | 97.2 | 97.1 | CC50 at 120 h [10]: 154 µM
9 | COc1ccc(C2CC(c3ccccc3)=NN2/C=C2\SC(=S)N(Cc3ccco3)C2=O)cc1 (configuration not stated) |  | 46.6 | 67.3 | 37.9 | 
10 | COc1ccc(C2=NN(/C=C3\SC(=S)N(Cc4ccco4)C3=O)C(c3ccc(OC)cc3)C2)cc1 (configuration not stated) | < 4.00 | 12.8 | 48.2 | 38.7 | 
11 | COc1ccc(C2CC(c3ccc4ccccc4c3)=NN2/C=C2\SC(=S)N(Cc3ccco3)C2=O)cc1 (configuration not stated) |  | 54.6 | 32.1 | 19.4 | 
12 | O=C1/C(=C/N2N=C(c3ccc4ccccc4c3)CC2c2ccc(Cl)cc2)SC(=S)N1Cc1ccco1 (configuration not stated) |  | 59.6 | 45.3 | 29 | 
13 | COc1ccc(C2=NN(/C=C3\SC(=S)N(c4ccc(C)cc4)C3=O)C(c3ccc(OC)cc3)C2)cc1 (configuration not stated) |  | 23.1 | 55.5 | 44.5 | 
14 | Cc1ccc(N2C(=O)/C(=C/N3N=C(c4ccccc4)CC3c3ccc(N(C)C)cc3)SC2=S)cc1 (configuration not stated) | < 4.70 | 5.8 | 51.9 | 39.8 | 
15 | Cc1ccc(N2C(=O)/C(=C/N3N=C(c4ccc5ccccc5c4)CC3c3ccc(Cl)cc3)SC2=S)cc1 (configuration not stated) | 4.66 | 41.7 | 59.4 | 27.6 | 
16 | COc1ccc(C2CC(c3ccccc3)=NN2/C=C2\SC(=S)N(c3cccc(OC(C)=O)c3)C2=O)cc1 (configuration not stated) | 4.97 | 97.2 | 97.5 | 79.3 | 
17 | CC(=O)Oc1cccc(N2C(=O)/C(=C/N3N=C(c4ccc5ccccc5c4)CC3c3ccc(Cl)cc3)SC2=S)c1 (configuration not stated) | 4.78 | 90.6 | 89.9 | 66.7 | 
18 | COc1ccc(C2CC(c3ccc4ccccc4c3)=NN2/C=C2\SC(=O)NC2=S)cc1 (configuration not stated) | 4.73 | 87.2 | 74.7 | 19.7 | 

Second part, led by results:

Row | pIC50 [4] | Compound | inhibition of growth at 50 µg/mL [1] [%] | inhibition of growth at 10 µg/mL [2] [%] | inhibition of growth at 1 µg/mL [3] [%] | other results
19 | 5.46 | O=C1NC(=S)/C(=C/N2N=C(c3ccccc3)CC2c2ccccc2O)S1 (configuration not stated) | 85.8 | 93.3 | 61 | 
20 | 6.22 | COc1ccc(C2CC(c3ccc4ccccc4c3)=NN2/C=C2\SC(=S)N(C)C2=O)cc1 (configuration not stated) | 97.1 | 97.2 | 97.2 | CC50 at 120 h [10]: 175 µM; Ratio CC50/IC50 [11]: 292; Ratio IC50 [12]: 6
21 | 5.82 | COc1ccc(C2CC(c3ccccc3)=NN2/C=C2\SC(=S)N(c3ccc(C)cc3)C2=O)cc1 (configuration not stated) | 17.8 | 69.2 | 52.5 | 
22 | 5.60 | COc1ccc(C2=NN(/C=C3\SC(=S)N(c4ccc(C)cc4)C3=O)C(c3ccc(Cl)cc3)C2)cc1 (configuration not stated) | 40.2 | 70.4 | 62.8 | 
23 | 5.96 | CC(=O)Oc1cccc(N2C(=O)/C(=C/N3N=C(c4ccccc4)CC3c3ccccc3O)SC2=S)c1 (configuration not stated) | 90.9 | 93.8 | 83.1 | CC50 at 120 h [10]: 13.6 µM; Ratio CC50/IC50 [11]: 12.4
24 | 6.15 | COc1ccc(C2=NN(/C=C3\SC(=S)N(c4cccc(OC(C)=O)c4)C3=O)C(c3ccccc3O)C2)cc1 (configuration not stated) | 89.5 | 91.7 | 90.1 | CC50 at 120 h [10]: 40 µM; Ratio CC50/IC50 [11]: 57.1; Ratio IC50 [12]: 6
25 | 5.92 | COc1ccc(C2CC(c3ccc4ccccc4c3)=NN2/C=C2\SC(=S)N(c3cccc(OC(C)=O)c3)C2=O)cc1 (configuration not stated) | 94.7 | 95.8 | 87.6 | CC50 at 120 h [10]: > 172 µM; Ratio CC50/IC50 [11]: >143.8
26 | 5.92 | CC(=O)Oc1cccc(N2C(=O)/C(=C/N3N=C(c4ccccc4)CC3c3ccc(N(C)C)cc3)SC2=S)c1 (configuration not stated) | 81.6 | 84.9 | 53.1 | CC50 at 120 h [10]: > 184 µM; Ratio CC50/IC50 [11]: >153.6
27 | 5.72 | CC(=O)Oc1cccc(N2C(=O)/C(=C/N3N=C(c4ccccc4)CC3c3ccc(Cl)cc3)SC2=S)c1 (configuration not stated) | 90.3 | 91.4 | 42.1 | 
28 | 5.34 | COc1ccc(C2CC(c3ccccc3)=NN2C(=O)CN/C=C2\SC(=S)N(C)C2=O)cc1 (configuration not stated) | 96.1 | 96.5 | 62.3 | 
29 | 5.68 | CN1C(=O)/C(=C/NCC(=O)N2N=C(c3ccc4ccccc4c3)CC2c2ccc(Cl)cc2)SC1=S (configuration not stated) | 93.5 | 86.9 | 52 | 
30 | 5.82 | CN1C(=O)/C(=C/NCC(=O)N2N=C(c3ccc4ccccc4c3)CC2c2ccc(F)cc2)SC1=S (configuration not stated) | 95.6 | 94.8 | 46.6 | 
31 | 5.36 | CC1CS(=O)(=O)CCN1/N=C/c1ccc([N+](=O)[O-])o1 (configuration not stated) [NIFURTIMOX] |  |  |  | CC50 at 120 h [10]: 78.2 µM; Ratio CC50/IC50 [11]: 17.8
